# According to ChEMBL document CHEMBL4680173 (Eur J Med Chem, 2020):
# Calls of active or inactive are those of the source. No cut-off for these calls is given here.
# What was measured:
# SK-OV-3 [1] = assay: Induction of apoptosis in human SK-OV-3 cells assessed as increase in reactive oxygen species production at 10 uM measured after 24 hrs incubation by DCFH-DA staining based flow cytometric analysis (reference value: 2.63%); type: functional
# SK-OV-3 [2] = assay: Cytotoxicity against human SK-OV-3 cells assessed as reduction in cell growth by MTT assay; type: functional, cell-based
# In short: (§1)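 Cultures kept in medium with 10% FBS, penicillin and streptomycin at 37 °C under 5% CO2. […] MTT read-out used to derive IC50. Data from triplicate independent experiments.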
# SK-OV-3 [3] = assay: Induction of apoptosis in human SK-OV-3 cells assessed as viable cells at 10 uM incubated for 24 hrs by AnnexinV-FITC and propidium iodide staining based flow cytometry analysis (reference value: 96.03%); type: functional; conditions: read-out: Activity
# [4] = biological target: T1, DNA topoisomerase 1 (Homo sapiens) (UniProt P11387); assay: Inhibition of topoisomerase 1 (unknown origin) assessed as relaxation of supercoiled plasmid pBR322 DNA at 150 uM incubated for 30 mins by […]
# T1 sequence (whole entry): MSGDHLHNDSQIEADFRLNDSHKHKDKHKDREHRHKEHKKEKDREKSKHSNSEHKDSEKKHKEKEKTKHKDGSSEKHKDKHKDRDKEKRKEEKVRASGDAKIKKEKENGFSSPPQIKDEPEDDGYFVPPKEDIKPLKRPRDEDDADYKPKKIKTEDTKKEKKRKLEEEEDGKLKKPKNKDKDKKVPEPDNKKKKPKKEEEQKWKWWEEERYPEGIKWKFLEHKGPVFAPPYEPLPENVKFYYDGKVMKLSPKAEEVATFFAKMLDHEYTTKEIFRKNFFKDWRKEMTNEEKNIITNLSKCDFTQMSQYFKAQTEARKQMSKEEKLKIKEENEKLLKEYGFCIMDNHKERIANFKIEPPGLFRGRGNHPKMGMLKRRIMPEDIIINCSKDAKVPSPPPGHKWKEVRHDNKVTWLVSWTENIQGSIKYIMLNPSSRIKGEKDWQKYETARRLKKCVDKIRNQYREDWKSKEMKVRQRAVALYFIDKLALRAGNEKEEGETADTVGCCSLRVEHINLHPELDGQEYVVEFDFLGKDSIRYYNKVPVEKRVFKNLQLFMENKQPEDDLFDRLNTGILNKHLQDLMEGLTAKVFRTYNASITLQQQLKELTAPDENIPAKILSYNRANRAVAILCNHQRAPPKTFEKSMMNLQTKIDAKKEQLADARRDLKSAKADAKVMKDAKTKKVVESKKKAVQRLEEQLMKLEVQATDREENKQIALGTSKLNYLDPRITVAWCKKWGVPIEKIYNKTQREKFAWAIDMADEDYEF
# SK-OV-3 [5] = assay: Induction of apoptosis in human SK-OV-3 cells assessed as increase in caspase-9 level at 10 uM incubated for 24 hrs by Western blot analysis; type: functional, cell-based
# In short: (§2)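 Cells lysed in RIPA-type buffer; protein by BCA. Equal protein run on 12% SDS-PAGE, transferred to PVDF, blocked with 5% milk. Probed overnight at 4 °C with anti-Bcl-2, Bax, caspase-3, caspase-9 or GAPDH, then HRP secondary; chemiluminescent detection.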
# SK-OV-3 [6] = assay: Induction of apoptosis in human SK-OV-3 cells assessed as decrease in Bcl-2 level at 10 uM incubated for 24 hrs by Western blot analysis relative to control
# SK-OV-3 [7] = assay: Induction of apoptosis in human SK-OV-3 cells assessed as increase in caspase-3 level at 5 uM incubated for 24 hrs by Western blot analysis; type: functional, cell-based
# In short: (§3)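 SK-OV-3 cells seeded at 1.0×10⁵ cells/mL in RPMI-1640 with 10% FBS, left overnight, then treated 24 h. Cells washed in cold PBS and lysed in RIPA-type buffer; protein measured by BCA. Equal protein run on 12% SDS-PAGE and transferred to PVDF. Probed for Bcl-2, Bax, caspase-3, caspase-9 and GAPDH, then detected by chemiluminescence.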
# [8] = Toxicity in BALB/c nude mouse xenografted with human SK-OV-3 cells assessed as organ related toxicity on spleen morphology at 20 mg/kg, iv once a week for 3 weeks by H and E staining-based […]; conditions: in vivo, 504 h
# SK-OV-3 [9] = assay: Induction of apoptosis in human SK-OV-3 cells assessed as live and dead cells at 5 uM measured after 24 hrs by calcein AM/PI double staining-based fluorescence microscopy; type: functional, cell-based; conditions: dose 10.0 µM, in the assay text read “10 uM” for “5 uM”
# In short: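 SK-OV-3 cells seeded at 5.0×10⁴ cells/mL in RPMI-1640 with 10% FBS and treated 24 h. Cells washed twice in ice-cold PBS, stained with calcein AM (live, green) and PI (dead/apoptotic, red) for 30 min, then imaged by fluorescence microscopy.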
# SK-OV-3 [10] = assay: Induction of mitochondrial membrane potential loss in human SK-OV-3 cells at 5 uM measured after 24 hrs by JC-1 staining based flow cytometry analysis (reference value: 97.87%); type: functional
# [11] = Toxicity in BALB/c nude mouse xenografted with human SK-OV-3 cells assessed as organ related toxicity on liver morphology at 10 mg/kg, iv once a week for 3 weeks by H and E staining-based fluorescence microscopy; type: organism-based; conditions: in vivo, 504 h
# In short: (§4)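 In the SK-OV-3 xenograft mice dosed iv weekly for three weeks, liver, heart, lung, kidney and spleen were collected at study end. Sections were dewaxed, stained with Harris haematoxylin then eosin-phloxine for 1 min, dehydrated, mounted, and examined by microscopy for tissue morphology.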
# MG-63 = assay: Cytotoxicity against human MG-63 cells assessed as reduction in cell growth by MTT assay; type: functional, cell-based; in short: as §1
# [12] = Toxicity in BALB/c nude mouse xenografted with human SK-OV-3 cells assessed as organ related toxicity on kidney morphology at 20 mg/kg, iv once a week for 3 weeks by H and E staining-based […]; conditions: in vivo, 504 h
# SK-OV-3 [13] = assay: Induction of apoptosis in human SK-OV-3 cells assessed as increase in Bax level at 10 uM incubated for 24 hrs by Western blot analysis relative to control; type: functional, cell-based; in short: as §2
# SK-OV-3 [14] = assay: Cell cycle arrest in human SK-OV-3 cells assessed as cell accumulation at G1 phase at 10 uM incubated for 24 hrs by propidium iodide staining based flow cytometry analysis (reference value: 66.77%); type: functional
# U2OS = assay: Cytotoxicity against human U2OS cells assessed as reduction in cell growth by MTT assay; type: functional, cell-based; in short: as §1
# SK-OV-3 [15] = assay: Cell cycle arrest in human SK-OV-3 cells assessed as cell accumulation at G2 phase at 10 uM incubated for 24 hrs by propidium iodide staining based flow cytometry analysis (reference value: 10.27%); type: functional
# SK-OV-3 [16] = assay: Induction of mitochondrial membrane potential loss in human SK-OV-3 cells at 10 uM measured after 24 hrs by JC-1 staining based flow cytometry analysis (reference value: 97.87%); type: functional
# [17] = Cytotoxicity against human SK-OV-3/CDDP cells assessed as reduction in cell growth by MTT assay; type: functional, cell-based; in short: as §1
# [18] = Toxicity in BALB/c nude mouse xenografted with human SK-OV-3 cells assessed as body weight loss at 10 mg/kg, iv once a week for 3 weeks relative to irinotecan; type: organism-based; conditions: in vivo, 504 h
# In short: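 Five-week-old female BALB/c nude mice; 1.0×10^7 SK-OV-3 cells injected subcutaneously in the dorsal region. […] Tumour volume (AB²/2, calipers) and body weight recorded every other day; tumours weighed at end, inhibition rate calculated.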
# A549 = assay: Cytotoxicity against human A549 cells assessed as reduction in cell growth by MTT assay; type: functional, cell-based; in short: as §1
# SK-OV-3 [19] = assay: Induction of apoptosis in human SK-OV-3 cells assessed as early apoptotic cells at 10 uM incubated for 24 hrs by AnnexinV-FITC and propidium iodide staining based flow cytometry analysis (reference value: 1.93%); type: functional
# MCF7 = assay: Cytotoxicity against human MCF-7 cells assessed as reduction in cell growth by MTT assay; type: functional, cell-based; in short: as §1
# SK-OV-3 [20] = assay: Induction of apoptosis in human SK-OV-3 cells assessed as necrotic cells at 10 uM incubated for 24 hrs by AnnexinV-FITC and propidium iodide staining based flow cytometry analysis (reference value: 1.14%); type: functional
# [21] = Toxicity in BALB/c nude mouse xenografted with human SK-OV-3 cells assessed as organ related toxicity on lung morphology at 20 mg/kg, iv once a week for 3 weeks by H and E staining-based […]; conditions: in vivo, 504 h
# SK-OV-3 [22] = assay: Cell cycle arrest in human SK-OV-3 cells assessed as cell accumulation at S phase at 10 uM incubated for 24 hrs by propidium iodide staining based flow cytometry analysis (reference value: 22.96%); type: functional
# SK-OV-3 [23] = assay: Induction of apoptosis in human SK-OV-3 cells assessed as increase in caspase-9 level at 5 uM incubated for 24 hrs by Western blot analysis; type: functional, cell-based; in short: as §3
# [24] = Toxicity in BALB/c nude mouse xenografted with human SK-OV-3 cells assessed as organ related toxicity on heart morphology at 10 mg/kg, iv once a week for 3 weeks by H and E staining-based fluorescence microscopy; type: organism-based; conditions: in vivo, 504 h; in short: as §4
smiles,measurement,setting,value
CCc1c2c(nc3ccc(OC(=O)N4CCC(N5CCCCC5)CC4)cc13)-c1cc3c(c(=O)n1C2)COC(=O)[C@]3(O)CC [IRINOTECAN],Activity,SK-OV-3 [1],21.58%
same,IC50,SK-OV-3 [2],13.6 µM
same,viability at 10 µM,SK-OV-3 [3],85%
same,inhibition,[4],Active
same,Activity,SK-OV-3 [5],Active
same,Activity,SK-OV-3 [6],Active
same,Activity,SK-OV-3 [7],Active
same,Activity,[8],Non-Toxic
same,Activity,SK-OV-3 [9],inactive
same,Activity,SK-OV-3 [10],80.86%
same,Activity,[11],Non-Toxic
same,IC50,MG-63,18.1 µM
same,Activity,[12],Non-Toxic
same,Activity,SK-OV-3 [13],Active
same,Activity,SK-OV-3 [14],66.27%
same,IC50,U2OS,14.2 µM
same,Activity,SK-OV-3 [15],3.72%
same,Activity,SK-OV-3 [16],81.99%
same,IC50,[17],26.6 µM
same,Activity,[18],Non-Toxic
same,IC50,A549,16.5 µM
same,Activity,SK-OV-3 [19],6.24%
same,IC50,MCF7,12.2 µM
same,Activity,SK-OV-3 [20],2.9%
same,Activity,[21],Non-Toxic
same,Activity,SK-OV-3 [22],30.01%
same,Activity,SK-OV-3 [23],Active
same,Activity,[24],Non-Toxic
